Data reported in ChEMBL document CHEMBL3797138, “Discovery of a Selective and Potent Inhibitor of Mitogen-Activated Protein Kinase-Interacting Kinases 1 and 2 (MNK1/2) Utilizing Structure-Based Drug Design” (J Med Chem, 2016).
≈ marks a conversion by molar mass, not a printed value.

What was measured:
[1] = biological target: MAP kinase-interacting serine/threonine-protein kinase 1 (Homo sapiens, UniProt Q9BUB5); assay: Inhibition of ERK2-activated full length wild type MNK1a (unknown origin) using biotin-SGSGKRREILSRRPSYR-NH2 as substrate after 2 hrs by HTRF assay
Summary of the method: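 In-house full-length MNK1a (0.5 nM final) activated by full-length ERK2 (0.5 nM final). Biotin-crebtide 200 nM and ATP 200 µM. Buffer: 50 mM Hepes pH 7.5, 5 mM MgCl2, 0.05% BSA, 0.01% Tween-20, 1 mM DTT, 2.5% DMSO. Reaction run 2 h, then stopped with EDTA/KF buffer holding Eu-anti-phospho-creb (0.23 nM) and streptavidin-XL665 (50 nM). Read by HTRF after overnight development in the dark.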

[2] = biological target: MAP kinase-interacting serine/threonine-protein kinase 2 (Homo sapiens, UniProt Q9HBH9); assay: Inhibition of N-terminal 6His-tagged recombinant human full length wild type MNK2b using biotin-SGSGKRREILSRRPSYR-NH2 as substrate after 1 hr by HTRF assay
Summary of the method: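 Commercial full-length wild-type MNK2b at 1 nM final, with biotin-crebtide 200 nM and ATP 200 µM. Buffer: 50 mM Hepes pH 7.5, 5 mM MgCl2, 0.05% BSA, 0.01% Tween-20, 1 mM DTT, 2.5% DMSO. Stop/detection buffer: 20 mM EDTA, 0.1% BSA, 0.4 M KF, with Eu-anti-phospho-creb antibody 0.23 nM and SA-XL665 50 nM. Developed overnight in the dark at room temperature; HTRF read, excitation 320 nm, emission 665 nm.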

[3] = biological target: Cyclin-dependent kinase 1 (Homo sapiens, UniProt P06493); assay: Inhibition of CDK1 (unknown origin)
[4] = biological target: Cyclin-dependent kinase 2 (Homo sapiens, UniProt P24941); assay: Inhibition of CDK2 (unknown origin)
[5] = Solubility of the compound at pH 7.4 by high throughput assay; conditions: buffer
[6] = Lipophilicity, log D of the compound at pH 7.4; conditions: buffer
[7] = biological target: MAP kinase-interacting serine/threonine-protein kinase 1/2 (Homo sapiens, UniProt Q9HBH9+Q9BUB5); assay: Inhibition of MNK1/2 in human KMS11-luc cells assessed as inhibition of EIF4E phosphorylation at S209 after 3 hrs by quantitative electrochemiluminescence assay; format: cell-based
Summary of the method: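 KMS11-luc cells seeded at 300,000 cells/well and exposed to compounds for 3 h at 37 °C, 5% CO2, then lysed in well with Triton-based buffer. Lysate captured overnight at 4 °C on blocked ECL plates. Detection: anti-phospho-EIF4E (S209) antibody 1:200 plus sulfo-tag goat anti-rabbit 1:400, 2 h at room temperature, electrochemiluminescence read. Phospho-EIF4E signal normalized to total YB1 for EC50.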

[8] = Apparent permeability across apical to basolateral side in human Caco2 cells; conditions: Caco-2
[9] = Efflux ratio of apparent permeability across basolateral to apical side over apical to basolateral side in human Caco2 cells; conditions: Caco-2
[10] = Antiproliferative activity against luciferase expressing human KMS11 cells after 5 days by CellTiter-Glo luminescent assay; format: functional, cell-based; conditions: KMS-11, 120 h
Summary of the method: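 KMS11-luc cells seeded at 2500 cells/well; compounds added 2 h after seeding, then incubated 5 days at 37 °C, 5% CO2. CellTiter-Glo added in equal volume, shaken 2 min, kept 10 min dark at room temperature, and luminescence read. EC50 fitted from % inhibition versus concentration (µM) with a four-parameter equation.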

[11] = biological target: Cyclin-dependent kinase 9 (Homo sapiens, UniProt P50750); assay: Inhibition of CDK9 (unknown origin)
[12] = biological target: Calcium/calmodulin-dependent protein kinase type II subunit delta (Homo sapiens, UniProt Q13557); assay: Inhibition of CAMK2D (unknown origin)
[13] = biological target: T1, Receptor-type tyrosine-protein kinase FLT3 (Homo sapiens, UniProt P36888); assay: Inhibition of FLT3 (unknown origin)
T1 sequence (P36888 whole entry): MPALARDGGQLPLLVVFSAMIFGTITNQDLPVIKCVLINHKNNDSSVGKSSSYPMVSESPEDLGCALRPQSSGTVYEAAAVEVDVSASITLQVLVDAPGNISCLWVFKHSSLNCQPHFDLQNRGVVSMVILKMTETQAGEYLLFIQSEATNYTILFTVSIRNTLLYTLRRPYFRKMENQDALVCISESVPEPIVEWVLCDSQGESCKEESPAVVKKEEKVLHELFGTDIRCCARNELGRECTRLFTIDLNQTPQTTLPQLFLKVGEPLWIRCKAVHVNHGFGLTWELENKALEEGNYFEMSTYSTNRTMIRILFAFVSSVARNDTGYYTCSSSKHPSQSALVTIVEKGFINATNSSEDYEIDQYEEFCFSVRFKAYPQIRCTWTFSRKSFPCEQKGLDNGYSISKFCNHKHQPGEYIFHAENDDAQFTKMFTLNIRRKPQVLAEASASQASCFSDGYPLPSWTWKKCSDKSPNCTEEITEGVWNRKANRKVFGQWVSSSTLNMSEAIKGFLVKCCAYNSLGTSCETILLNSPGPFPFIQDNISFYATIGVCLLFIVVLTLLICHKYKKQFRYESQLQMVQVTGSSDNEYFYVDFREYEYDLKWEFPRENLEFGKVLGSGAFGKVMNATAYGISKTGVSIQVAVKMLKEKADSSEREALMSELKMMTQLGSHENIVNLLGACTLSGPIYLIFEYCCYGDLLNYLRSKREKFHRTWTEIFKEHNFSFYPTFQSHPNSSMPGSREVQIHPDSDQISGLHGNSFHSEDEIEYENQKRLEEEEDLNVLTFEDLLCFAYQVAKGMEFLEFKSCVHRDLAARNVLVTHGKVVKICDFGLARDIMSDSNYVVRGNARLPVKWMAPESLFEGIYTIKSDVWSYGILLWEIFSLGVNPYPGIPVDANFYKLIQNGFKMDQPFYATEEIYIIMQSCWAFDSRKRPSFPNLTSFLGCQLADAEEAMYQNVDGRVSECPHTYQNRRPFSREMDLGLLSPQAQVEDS

[14] = biological target: Serine/threonine-protein kinase pim-2 (Homo sapiens, UniProt Q9P1W9); assay: Inhibition of PIM2 (unknown origin)
[15] = biological target: Rho-associated protein kinase 2 (Homo sapiens, UniProt O75116); assay: Inhibition of ROCK2 (unknown origin)
[16] = Inhibition of CYP450 (unknown origin); format: ADME, Homo sapiens
[17] = Intrinsic clearance in rat liver microsomes; format: ADME
[18] = Hepatic extraction ratio in rat liver microsomes; format: ADME; conditions: read-out: ERH

Chain of MAP kinase-interacting serine/threonine-protein kinase 1 (Q9BUB5 whole entry): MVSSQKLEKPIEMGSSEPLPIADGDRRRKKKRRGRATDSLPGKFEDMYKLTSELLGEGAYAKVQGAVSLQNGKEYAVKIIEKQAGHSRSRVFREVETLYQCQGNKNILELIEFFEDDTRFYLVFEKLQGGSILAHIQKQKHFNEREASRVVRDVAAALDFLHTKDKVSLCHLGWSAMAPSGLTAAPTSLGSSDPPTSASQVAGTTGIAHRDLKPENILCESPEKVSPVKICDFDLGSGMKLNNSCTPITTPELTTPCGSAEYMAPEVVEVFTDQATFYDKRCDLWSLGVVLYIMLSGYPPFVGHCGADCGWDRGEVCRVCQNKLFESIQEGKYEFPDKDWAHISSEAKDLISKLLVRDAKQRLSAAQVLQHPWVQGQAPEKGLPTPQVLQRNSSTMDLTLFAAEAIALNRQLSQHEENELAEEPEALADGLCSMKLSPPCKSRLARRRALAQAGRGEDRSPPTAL
Chain of Cyclin-dependent kinase 1 (P06493 whole entry): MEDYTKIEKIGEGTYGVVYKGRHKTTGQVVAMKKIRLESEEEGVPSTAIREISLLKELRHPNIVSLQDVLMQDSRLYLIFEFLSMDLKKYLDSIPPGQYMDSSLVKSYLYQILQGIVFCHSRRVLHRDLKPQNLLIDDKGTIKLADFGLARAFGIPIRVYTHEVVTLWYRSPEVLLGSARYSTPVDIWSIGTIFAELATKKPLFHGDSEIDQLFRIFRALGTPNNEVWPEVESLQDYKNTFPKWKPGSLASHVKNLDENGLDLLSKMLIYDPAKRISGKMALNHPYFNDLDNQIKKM
Chain of MAP kinase-interacting serine/threonine-protein kinase 2 (Q9HBH9 whole entry): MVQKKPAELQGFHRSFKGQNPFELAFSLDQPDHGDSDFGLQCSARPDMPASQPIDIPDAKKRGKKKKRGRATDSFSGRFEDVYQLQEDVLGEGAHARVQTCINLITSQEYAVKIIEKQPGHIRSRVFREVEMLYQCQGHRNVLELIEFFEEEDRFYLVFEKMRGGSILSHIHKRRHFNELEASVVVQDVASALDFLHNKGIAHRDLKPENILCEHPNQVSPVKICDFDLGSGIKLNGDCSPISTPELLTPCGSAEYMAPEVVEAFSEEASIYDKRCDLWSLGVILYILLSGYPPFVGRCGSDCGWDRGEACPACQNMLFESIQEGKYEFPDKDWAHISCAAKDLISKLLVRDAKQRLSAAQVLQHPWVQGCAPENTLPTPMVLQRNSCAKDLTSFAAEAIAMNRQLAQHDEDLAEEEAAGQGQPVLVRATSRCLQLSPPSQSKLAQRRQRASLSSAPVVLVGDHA
Chain of Cyclin-dependent kinase 9 (P50750 whole entry): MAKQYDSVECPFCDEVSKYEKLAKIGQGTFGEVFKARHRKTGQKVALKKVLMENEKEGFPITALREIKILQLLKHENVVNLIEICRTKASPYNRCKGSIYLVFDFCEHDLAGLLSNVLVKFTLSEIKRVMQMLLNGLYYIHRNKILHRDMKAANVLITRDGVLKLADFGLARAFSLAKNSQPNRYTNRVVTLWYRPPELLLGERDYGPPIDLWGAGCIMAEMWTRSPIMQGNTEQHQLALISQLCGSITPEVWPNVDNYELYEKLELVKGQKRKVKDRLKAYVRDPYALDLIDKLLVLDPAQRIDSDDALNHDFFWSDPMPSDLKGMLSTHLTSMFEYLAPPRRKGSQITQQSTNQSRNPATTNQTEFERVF
Chain of Serine/threonine-protein kinase pim-2 (Q9P1W9 whole entry): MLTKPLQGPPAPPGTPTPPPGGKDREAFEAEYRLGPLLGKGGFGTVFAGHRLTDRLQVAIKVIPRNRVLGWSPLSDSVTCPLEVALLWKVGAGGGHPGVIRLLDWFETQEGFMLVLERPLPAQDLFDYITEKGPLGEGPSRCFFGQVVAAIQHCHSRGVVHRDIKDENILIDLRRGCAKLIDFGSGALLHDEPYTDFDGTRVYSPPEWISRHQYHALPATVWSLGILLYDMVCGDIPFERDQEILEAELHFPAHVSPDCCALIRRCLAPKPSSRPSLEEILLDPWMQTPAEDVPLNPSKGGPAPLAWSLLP
Chain of Calcium/calmodulin-dependent protein kinase type II subunit delta (Q13557 whole entry): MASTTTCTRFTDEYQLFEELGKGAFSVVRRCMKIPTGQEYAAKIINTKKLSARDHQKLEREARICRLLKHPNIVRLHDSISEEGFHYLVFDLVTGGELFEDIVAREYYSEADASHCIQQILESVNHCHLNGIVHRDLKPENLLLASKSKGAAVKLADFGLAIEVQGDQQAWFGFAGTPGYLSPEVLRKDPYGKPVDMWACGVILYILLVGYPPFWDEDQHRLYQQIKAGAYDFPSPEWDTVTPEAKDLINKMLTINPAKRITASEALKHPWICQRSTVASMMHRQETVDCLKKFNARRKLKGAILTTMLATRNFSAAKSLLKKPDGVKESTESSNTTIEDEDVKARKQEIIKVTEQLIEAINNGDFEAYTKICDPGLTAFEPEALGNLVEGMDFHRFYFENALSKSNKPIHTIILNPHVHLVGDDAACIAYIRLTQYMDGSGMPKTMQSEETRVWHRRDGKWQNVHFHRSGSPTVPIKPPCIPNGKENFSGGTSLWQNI
Chain of Rho-associated protein kinase 2 (O75116 whole entry): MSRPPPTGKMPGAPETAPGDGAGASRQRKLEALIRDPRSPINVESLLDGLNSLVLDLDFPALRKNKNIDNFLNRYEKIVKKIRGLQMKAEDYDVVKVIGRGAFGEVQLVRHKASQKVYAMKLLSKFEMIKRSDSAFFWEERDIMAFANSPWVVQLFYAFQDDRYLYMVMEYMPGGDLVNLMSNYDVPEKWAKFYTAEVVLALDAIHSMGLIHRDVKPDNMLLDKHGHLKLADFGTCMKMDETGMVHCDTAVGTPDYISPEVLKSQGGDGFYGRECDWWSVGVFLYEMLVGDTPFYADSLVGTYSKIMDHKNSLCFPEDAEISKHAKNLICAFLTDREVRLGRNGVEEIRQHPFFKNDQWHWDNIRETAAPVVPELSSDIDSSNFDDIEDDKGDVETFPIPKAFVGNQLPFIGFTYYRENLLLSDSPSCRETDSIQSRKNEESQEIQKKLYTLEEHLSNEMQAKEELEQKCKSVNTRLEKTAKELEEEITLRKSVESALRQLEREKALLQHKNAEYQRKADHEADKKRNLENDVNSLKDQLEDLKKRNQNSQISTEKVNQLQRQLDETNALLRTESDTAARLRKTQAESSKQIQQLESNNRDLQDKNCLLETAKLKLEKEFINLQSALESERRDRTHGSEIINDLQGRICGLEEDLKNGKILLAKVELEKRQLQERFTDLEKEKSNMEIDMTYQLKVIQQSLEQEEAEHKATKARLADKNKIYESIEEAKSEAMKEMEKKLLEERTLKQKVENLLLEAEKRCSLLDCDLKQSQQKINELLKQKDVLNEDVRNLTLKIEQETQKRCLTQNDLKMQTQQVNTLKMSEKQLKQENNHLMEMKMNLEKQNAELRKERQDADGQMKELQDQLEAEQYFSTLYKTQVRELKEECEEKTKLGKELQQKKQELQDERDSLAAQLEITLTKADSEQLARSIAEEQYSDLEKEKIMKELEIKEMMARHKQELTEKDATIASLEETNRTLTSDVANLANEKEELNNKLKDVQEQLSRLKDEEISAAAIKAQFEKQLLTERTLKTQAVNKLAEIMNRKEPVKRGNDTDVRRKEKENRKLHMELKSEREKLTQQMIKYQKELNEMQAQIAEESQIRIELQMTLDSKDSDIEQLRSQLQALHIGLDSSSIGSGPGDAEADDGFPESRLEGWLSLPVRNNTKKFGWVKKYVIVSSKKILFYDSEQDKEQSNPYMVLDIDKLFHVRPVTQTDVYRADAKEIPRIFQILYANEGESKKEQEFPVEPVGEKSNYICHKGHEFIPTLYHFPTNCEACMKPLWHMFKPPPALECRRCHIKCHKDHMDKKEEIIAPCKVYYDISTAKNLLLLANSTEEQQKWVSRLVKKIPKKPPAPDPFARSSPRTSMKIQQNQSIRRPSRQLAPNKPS

IC50 [1] [nM]	IC50 [2] [nM]	IC50 [3] [nM]	IC50 [4] [nM]	solubility [5] [µM]	logD [6]	EC50 [7] [nM]	Papp A→B [8] [×10⁻⁶ cm/s]	efflux ratio [9]	IC50 [11] [nM]	IC50 [12] [nM]	IC50 [13] [nM]	IC50 [14] [nM]	IC50 [15] [nM]	IC50 [16] [nM]	CLint [17] [µL/min/mg]	hepatic extraction ratio [18]	Structure (SMILES)	EC50 [10] [nM]
4	2	1000	4000	102 (≈ 45 µg/mL)	1.8	130	4	3.6	–	–	–	–	–	–	–	–	CN(C)C(=O)c1cccc(-c2cnc(N)c(-c3nc4cccc(N5CCNCC5)c4[nH]3)c2)c1	–
120	720	160	1300	–	> 4.2	–	–	–	–	–	–	–	–	–	–	–	Nc1ncc(-c2ccccc2)cc1-c1nc2ccccc2[nH]1	–
2	1	500	1400	254 (≈ 116 µg/mL)	1.1	5	9	2.3	–	–	–	–	–	–	–	–	CN(C)C(=O)c1cccc(-c2cnc(N)c(-c3nc4cccc(N5CCNCC5)c4n3C)n2)c1	–
1.5	0.7	1000	3400	–	–	3	–	–	–	–	–	–	–	–	–	–	C[C@H]1CN(c2cccc3nc(-c4nc(-c5cccc(C(=O)N(C)C)c5)cnc4N)n(C)c23)CCN1	–
80	20	1700	11000	70 (≈ 31 µg/mL)	1.9	50	0.7	87	–	–	–	–	–	–	–	–	CN(C)C(=O)c1cccc(-c2cnc(N)c(-c3nc4cccc(N5CCNCC5)c4[nH]3)n2)c1	–
–	–	–	–	–	–	–	–	–	–	–	–	–	–	–	–	–	CC(=O)C1=C(O)C=C2Oc3c(C(N)=O)c(O)cc(O)c3[C@]2(C)C1=O	> 10000
36	34	1000	5700	–	4.2	–	–	–	–	–	–	–	–	–	–	–	CN(C)C(=O)c1cccc(-c2cnc(N)c(-c3nc4ccccc4[nH]3)c2)c1	–
700	900	10000	25000	300 (≈ 63.1 µg/mL)	3	–	–	–	–	–	–	–	–	–	–	–	Nc1ncccc1-c1nc2ccccc2[nH]1	–
3	3	> 25000	> 25000	220 (≈ 104 µg/mL)	1.9	0.6	5	5	> 25000	690	280	730	370	> 40000	32	0.54	C[C@H]1CN(c2cccc3nc(-c4nc(-c5cc(C(=O)N(C)C)ccn5)cnc4N)n(C)c23)CCN1	1700
